Screening data from PubChem.
Compounds with a hit are over-represented: about 2.3% of the library has one in this group of screens.
LMPTP block: blocks human LMPTP phosphatase; P24666; recombinant LMPTP-A, OMFP fluorogenic substrate, fluorescence intensity; inhibition, % at 20 µM; actives 0.22% (n = 360,000); AID 651560;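 active = compounds that cut the enzyme signal by at least half of the control window in the single-dose screen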;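 also: plate controls were DMSO wells with enzyme plus substrate for no effect and substrate without enzyme for full effect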
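Test system: LMPTP-A, protein tyrosine phosphatase of low molecular weight; Input: 0.625 nM enzyme; Incubation: 50 min dark incubation at room temperature; Signal: endpoint fluorescence intensity from OMFP dephosphorylation; Read-out basis: % inhibition versus control wells.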
DNMT1 inh: blocks human DNA methyltransferase DNMT1 | P26358 | DNMT1 molecular beacon, Hinp1I cleavage, fluorescence | inhibition (reported as % activation of signal), % at 10 µM | actives 0.83% (n = 360,000) | AID 588458; in the data active = inhibition above about 50%
SUMO1 PPI mod: modulators of human SUMO1-mediated protein-protein interactions; P63165; SUMO1 binding to a labelled peptide, TR-FRET, 1 h; actives 0.33% (n = 360,000); inhibition, % at 20 µM; in the data active = inhibition above about 37%
Scp-1 inhibitor: blocks human Scp-1 phosphatase activity | AID 493091 | Recombinant Scp1, phosphopeptide, malachite green phosphate absorbance | Q9GZU7 | actives 0.88% (n = 340,000) | inhibition, % at 20 µM;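 active = inhibition above about 50% at 20 µM, limit read from the data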;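 also: plate controls were DMSO wells with enzyme for no effect and wells lacking enzyme for full effect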
Target sequence (Q9GZU7 76-261 limits assumed): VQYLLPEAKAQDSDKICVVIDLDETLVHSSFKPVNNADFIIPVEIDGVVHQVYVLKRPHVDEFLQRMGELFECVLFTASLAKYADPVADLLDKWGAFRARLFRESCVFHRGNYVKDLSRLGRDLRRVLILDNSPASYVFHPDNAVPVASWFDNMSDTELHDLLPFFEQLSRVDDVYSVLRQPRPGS
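Assay system: SCP-1 catalytic fragment, aa 76-261 | Buffer or medium: Tris acetate buffer pH 5.5 with MgCl2 and Tween-20 | Compound: One concentration, 20 µM, with 1.0% DMSO | Also added: Phospho 17-mer peptide substrate | Signal: Absorbance at 630 nm | Incubation: 45 min enzyme reaction at room temperature | Measure: % inhibition of SCP-1 phosphate liberation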
STEP block: STEP (human) phosphatase inhibition; recombinant STEP, OMFP fluorogenic substrate, fluorescence; actives 0.25% (n = 360,000); P54829; inhibition, % at 20 µM; AID 588621;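 active = inhibition at 20 µM, scaled per plate between control wells, above about 37%, limit read from the data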;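 also: 0% = DMSO with enzyme and substrate and 100% = substrate only without enzyme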
Target sequence (P54829 whole entry, looked up): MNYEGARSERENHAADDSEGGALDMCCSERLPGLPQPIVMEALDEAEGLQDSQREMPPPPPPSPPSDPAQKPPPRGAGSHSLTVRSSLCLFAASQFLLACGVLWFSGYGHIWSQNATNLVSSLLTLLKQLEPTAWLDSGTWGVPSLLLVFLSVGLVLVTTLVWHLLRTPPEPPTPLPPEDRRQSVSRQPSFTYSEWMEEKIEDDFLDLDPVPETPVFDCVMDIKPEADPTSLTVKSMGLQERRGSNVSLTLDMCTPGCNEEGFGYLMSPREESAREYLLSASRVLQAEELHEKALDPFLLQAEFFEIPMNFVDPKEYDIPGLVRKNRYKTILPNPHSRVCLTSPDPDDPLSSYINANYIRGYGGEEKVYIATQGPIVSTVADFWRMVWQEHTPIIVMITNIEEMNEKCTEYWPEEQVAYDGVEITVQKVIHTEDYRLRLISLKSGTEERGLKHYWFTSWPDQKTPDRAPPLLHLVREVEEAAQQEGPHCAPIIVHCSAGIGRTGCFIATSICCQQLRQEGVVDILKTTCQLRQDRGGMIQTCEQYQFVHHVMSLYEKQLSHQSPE
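Material: STEP (striatal-enriched tyrosine phosphatase) enzyme, cell-free | Medium: 50 mM Bis-Tris pH 6.0 with 2.5 mM DTT and 0.005% Tween 20 | Read-out: Percent inhibition scaled to no-enzyme and uninhibited-enzyme controls, plate-pattern corrected | Signal: Fluorescence read at 480 nm ex / 540 nm em | Times: 20 min reaction, room temperature, in the dark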
NadD inh: blocks S. aureus nicotinate mononucleotide adenylyltransferase | purified NadD enzyme, colorimetric absorbance read-out | inhibition, % at 20 µM | actives 0.78% (n = 360,000); in the data active = inhibition above about 26%
Scp1 confirm: confirmation of human Scp-1 phosphatase inhibitors. shares compounds with Scp-1 inhibitor. recombinant SCP-1 catalytic domain, phosphate release, malachite green absorbance. inhibition, % at 20 µM. actives 61% (n = 2,500);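 also: plate controls were DMSO with enzyme for no effect and buffer wells lacking enzyme for full effect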
MG interference: counter-screen for Scp-1 inhibitors: colorimetric interference; shares compounds with Scp-1 inhibitor; Colorimetric interference counterscreen, malachite green absorbance 630 nm; apparent inhibition (interference), % at 20 µM; 2,500 tested, under 10 active;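 also: compounds added after enzyme reaction finished so only phosphate colour detection is probed; plate controls were DMSO wells with completed Scp-1 reaction for no effect and substrate wells lacking enzyme for full effect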
Scp1 DSF: binds human Scp-1, shifting its melting temperature; Recombinant SCP1, Sypro Orange thermal shift Tm; AID 540329; actives 25% (n = 1,500); thermal shift relative to vanadate control, % at 40 µM; shares compounds with Scp-1 inhibitor;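 active = substances whose mean melting-temperature shift, as a percentage of the reference inhibitor's shift, reaches about 5.3%, limit read from the data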;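 also: 0% = Tm of DMSO wells and 100% = Tm with sodium orthovanadate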
An asterisk follows results filed as active; x = not tested or not shown.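 The calls were made as follows, unless noted: active = inhibition of at least 30% at 20 µM; inactive = the rest.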

SMILES	LMPTP block	DNMT1 inh	SUMO1 PPI mod	Scp-1 inhibitor	STEP block	NadD inh	Scp1 confirm	MG interference	others
COc1cc([N+](=O)[O-])ccc1NC(=S)NNC(=O)c1ccc2c(c1)OCO2	-1.5	-0.6	-31.8	-7.6	0.3	11.8	x	x
COc1ccc(C(CC(=O)N2CCCC2)c2c(OC)cc(OC)c3c(-c4ccccc4)cc(=O)oc23)cc1 (centres undefined)	15.1	93.8*	2.5	66.9*	6.6	9.3	59.0*	-8.7	Scp1 DSF=-21.3
C[N+](C)(C)c1ccc(/C=N/Nc2nc(Cl)c(C#N)c(Cl)c2Cl)cc1	3.9	3.6	-15.4	53.1*	3.2	5.2	18.6	-1.3
NCCCCC(=O)O	-2.6	-2.3	1.4	54.5*	-3.2	-4.5	-6.5	-11.5
Cc1ccc(C(=O)N2CCN(c3ncnc4c(C)csc34)CC2)cc1	0.5	0.2	1.7	58.3*	0.4	4.6	4.5	-1.0
CC1CCc2c(sc(NC(=O)c3ccc(Cn4cc([N+](=O)[O-])cn4)o3)c2C#N)C1 (centres undefined)	5.2	41.9	4.6	71.3*	2.1	14.3	61.0*	-22.1	Scp1 DSF=6.4*
Cc1c(C(=O)O)cccc1-n1c(C)cc(C=O)c1C	-0.3	46.0	-1.6	56.1*	5.9	2.8	43.7*	-13.7	Scp1 DSF=-4.6
CCOC(=O)C1=C(C)N=c2s/c(=C\c3cccc(OCC(=O)O)c3)c(=O)n2C1c1ccccc1OC (centres undefined)	1.4	-12.2	-3.0	60.9*	2.4	9.4	33.1*	-13.9	Scp1 DSF=5.8*
O=C(N/N=C/c1cc(Cl)cc([N+](=O)[O-])c1O)c1cc(-c2ccccn2)nc2ccccc12	-0.3	-8.6	11.3	103.5*	14.8	31.7*	88.0*	-9.8	Scp1 DSF=12.1*
CCCNC(=O)c1ccc2c(=O)n(Cc3ccco3)c(=S)[nH]c2c1	-0.1	1.1	5.2	-3.5	0.9	1.4	x	x
CCCCC1CCC(C(=O)N(CCOC)c2c(N)n(CCCC)c(=O)[nH]c2=O)CC1 (centres undefined)	-0.9	0.1	5.7	-4.0	-1.8	-5.2	x	x
CN1CC(=O)N(CC(=O)Nc2ccc(N3CCOCC3)cc2)C1=O	0.5	-1.4	-4.8	-4.3	-2.0	-2.6	x	x
Cc1ccc(S(=O)(=O)N2CCN(C(=O)COC(=O)CCOc3ccccc3C)CC2)c(C)c1	0.2	-1.0	0.5	66.0*	0.3	6.9	85.9*	-17.0	Scp1 DSF=-19.6
CN(CC(=O)Nc1ccccc1Cl)C(=O)c1cccc(-n2cccc2)c1	2.9	-6.4	0.7	-6.2	1.4	1.8	x	x
CS(=O)c1ccccc1O (centres undefined)	-2.5	-0.9	-2.4	-1.1	-2.2	-0.1	x	x
CC(=O)c1cccc(NC(=O)COc2cc3oc(=O)c(CC(C)O)c(C)c3cc2Cl)c1 (centres undefined)	2.7	8.6	-6.2	50.8*	-0.8	-5.5	46.4*	-12.9	Scp1 DSF=-20.4
CCc1cccc(NC(=O)Cn2c3[n+](c4ccc(C(F)(F)F)cc42)CCCCC3)c1	-1.3	0.1	-1.8	18.8	1.7	12.5	x	x
CCCc1nn2c(N)c(/C=C3\C=Nc4ccccc43)c(=O)nc2s1	3.3	-0.3	-16.3	-8.9	1.2	-5.4	x	x
Cc1cc(C)n2cc(CSc3nnc(-c4ccccc4)o3)nc2n1	-0.9	3.0	-2.5	79.6*	0.4	-0.3	-5.6	-12.6
COc1cc2cnc(-c3ccccc3)c(-c3cccc(C(F)(F)F)c3)c2cc1OC	4.4	-13.7	5.7	52.6*	0.5	14.7	-9.9	-9.0
COC(=O)c1ccc(N(CC(=O)NC2CCCCC2)C(=O)CNC(=O)c2ccco2)cc1	-1.5	-0.8	6.7	-5.3	-3.5	-0.2	x	x
Cc1ccc(CNC(=O)CCS(=O)(=O)c2ccc3c(c2)oc(=O)n3C)cc1	-1.3	0.9	-7.5	-4.0	0.6	2.4	x	x
CN(CC(=O)Nc1cccc(F)c1)C(=O)c1ccc(N2C(=O)c3ccccc3C2=O)cc1	0.7	21.0	-11.0	-1.7	-2.8	0.2	x	x
C=CCn1c2ccccc2c(=O)c2cc(C#Cc3cc(OC)cc(OC)c3)ccc21	5.7	-1.8	-90.5	52.2*	0.4	10.0	x	x
C=CCn1c(COc2cccc(C)c2)nnc1SCC(=O)c1c(N)n(C)c(=O)n(C)c1=O	-0.6	5.1	5.3	-5.4	-0.7	-0.5	x	x
SMILES	LMPTP block	DNMT1 inh	SUMO1 PPI mod	Scp-1 inhibitor	STEP block	NadD inh	Scp1 confirm	MG interference	others
COc1ccc(C(=O)NCc2nnc(SCC(=O)Nc3ccccc3OC)o2)cc1	-1.2	-0.6	1.1	-5.2	-0.5	-2.3	x	x
CC(=O)Nc1ccc(C(=O)NNC(=O)CCc2ccccc2)cc1	-0.1	1.2	1.2	-2.7	-0.6	-4.2	x	x
COc1ccc(-n2nc(C(=O)Nc3nc4ccc(OC)cc4s3)c3ccccc3c2=O)cc1	5.4	25.1	-0.9	67.8*	4.4	6.0	-9.0	-10.4
CCOc1cc(/C=N/Nc2nc(-c3cccc(S(=O)(=O)N4CCCC4)c3)cs2)ccc1O	1.9	-21.6	18.0	-9.3	-3.3	44.9*	x	x
COc1ccc2c(c1)c(=O)oc1cc(OCC(=O)NC3CCCCC3)ccc12	3.7	51.7*	-16.9	70.5*	6.3	11.0	55.6*	-15.3	Scp1 DSF=-16.0
O=C1C=C(O)c2cccc(O)c2C1=O	4.1	-3.5	-0.1	50.1*	2.3	8.9	43.0*	-4.9	Scp1 DSF=11.6*
COc1ccccc1C(=O)N/C(=C\c1cn(C)c2ccccc12)C(=O)NCCCn1ccnc1	3.9	3.9	-15.9	-3.5	-1.4	1.4	x	x
O=C(Nc1ccc2ncccc2c1)c1ccccc1Cl	-2.5	2.7	-0.6	56.7*	-3.6	17.5	5.4	-10.7
CC(=O)OCC1=C(C(=O)O)N2C(=O)C(NC(=O)C(C)Cn3nc(C)c(Cl)c3C)C2SC1 (centres undefined)	0.6	23.7	3.1	52.9*	1.3	3.0	67.2*	-4.6	Scp1 DSF=-0.6
CCCSC1=N/C(=C\c2ccc([N+](=O)[O-])o2)C(=O)S1	45.1	93.4*	61.8*	60.0*	30.7	12.2	71.8*	-16.7	Scp1 DSF=11.3*
